Measurements from ChEMBL document CHEMBL4138195, “Discovery of novel propargylamine-modified 4-aminoalkyl imidazole substituted pyrimidinylthiourea derivatives as multifunctional agents for the treatment of Alzheimer's disease” (Eur J Med Chem, 2018).
Active and inactive are the calls of the source. No cut-off for these calls is given here.

How the values were obtained:
[1] = molecular target: T1, Amine oxidase [flavin-containing] B (Homo sapiens, UniProt P27338)
T1 sequence (P27338 whole entry): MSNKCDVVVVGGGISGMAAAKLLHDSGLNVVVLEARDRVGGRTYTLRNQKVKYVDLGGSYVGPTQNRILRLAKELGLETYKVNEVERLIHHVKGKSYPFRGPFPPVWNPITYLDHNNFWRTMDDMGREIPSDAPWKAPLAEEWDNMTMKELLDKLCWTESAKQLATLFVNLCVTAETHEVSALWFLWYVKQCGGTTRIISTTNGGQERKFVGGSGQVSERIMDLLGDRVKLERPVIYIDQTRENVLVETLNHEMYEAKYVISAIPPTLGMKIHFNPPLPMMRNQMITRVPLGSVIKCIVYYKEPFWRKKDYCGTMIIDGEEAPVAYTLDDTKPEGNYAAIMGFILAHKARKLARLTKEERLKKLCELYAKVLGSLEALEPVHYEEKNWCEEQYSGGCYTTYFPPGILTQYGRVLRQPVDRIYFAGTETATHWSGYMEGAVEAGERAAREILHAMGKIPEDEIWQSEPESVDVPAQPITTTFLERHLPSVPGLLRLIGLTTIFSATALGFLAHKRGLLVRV

[2] = Antioxidant activity assessed as trolox equivalent of AAPH radical scavenging activity preincubated for 10 mins followed by AAPH addition measured every 2 mins for 180 mins by ORAC-FL assay; type: functional
In short: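 Compound at 20 µM (diluted from 10 mM DMSO stock in 75 mM phosphate, pH 7.4) with fluorescein (0.117 µM diluted) for 10 min at 37 °C, then AAPH (40 mM solution) added. Fluorescence (ex 485/em 535) read every 2 min for 180 min. […] Triplicate wells, ≥3 runs.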

[3] = molecular target: Butyrylcholinesterase (Rattus norvegicus) (UniProt Q9JKC1); assay: Inhibition of BuChE in rat serum at 40 uM using butyrylthiocholine iodide as substrate after 20 mins by Ellman's method
Acetylcholinesterase = molecular target: T2, Acetylcholinesterase (Rattus norvegicus, UniProt P37136); assay: Inhibition of AChE in rat cortex homogenate using acetylthiocholine iodide as substrate after 20 mins by Ellman's method
T2 sequence (P37136 whole entry): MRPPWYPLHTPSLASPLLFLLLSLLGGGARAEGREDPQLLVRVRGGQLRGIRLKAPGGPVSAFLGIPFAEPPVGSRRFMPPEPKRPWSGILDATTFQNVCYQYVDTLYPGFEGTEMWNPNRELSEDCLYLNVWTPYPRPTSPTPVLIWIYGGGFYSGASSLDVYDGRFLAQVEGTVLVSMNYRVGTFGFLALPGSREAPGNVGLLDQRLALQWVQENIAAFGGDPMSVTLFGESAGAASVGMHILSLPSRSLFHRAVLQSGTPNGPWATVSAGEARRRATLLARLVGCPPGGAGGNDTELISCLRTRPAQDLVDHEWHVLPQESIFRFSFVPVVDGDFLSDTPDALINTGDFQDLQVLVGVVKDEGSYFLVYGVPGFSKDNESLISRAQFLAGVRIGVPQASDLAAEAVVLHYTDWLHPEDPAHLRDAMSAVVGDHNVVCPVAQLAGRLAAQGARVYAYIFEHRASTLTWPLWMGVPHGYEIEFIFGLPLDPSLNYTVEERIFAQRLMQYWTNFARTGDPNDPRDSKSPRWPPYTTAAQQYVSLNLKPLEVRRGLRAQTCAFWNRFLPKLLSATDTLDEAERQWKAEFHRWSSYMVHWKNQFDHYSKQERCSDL

[4] = molecular target: T3, Amine oxidase [flavin-containing] A (Homo sapiens, UniProt P21397); assay: Inhibition of recombinant human MAOA using p-tyramine as substrate preincubated for 15 mins followed by substrate addition measured after 15 mins by Amplex red reagent based fluorescence assay
T3 sequence (P21397 whole entry): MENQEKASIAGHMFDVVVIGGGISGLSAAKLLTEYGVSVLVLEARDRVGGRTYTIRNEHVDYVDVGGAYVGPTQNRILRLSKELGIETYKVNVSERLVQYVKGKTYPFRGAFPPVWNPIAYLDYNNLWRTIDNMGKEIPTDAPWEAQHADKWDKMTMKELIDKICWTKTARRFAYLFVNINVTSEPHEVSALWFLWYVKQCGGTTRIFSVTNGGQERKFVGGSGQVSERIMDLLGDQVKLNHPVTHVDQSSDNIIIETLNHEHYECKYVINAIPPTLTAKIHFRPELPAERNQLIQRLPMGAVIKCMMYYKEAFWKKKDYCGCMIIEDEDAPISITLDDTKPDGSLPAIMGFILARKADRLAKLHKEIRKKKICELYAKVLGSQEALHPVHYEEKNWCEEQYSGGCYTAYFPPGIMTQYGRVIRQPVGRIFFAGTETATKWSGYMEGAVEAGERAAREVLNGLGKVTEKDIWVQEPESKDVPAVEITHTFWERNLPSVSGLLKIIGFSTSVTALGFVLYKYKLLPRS

[5] = molecular target: T3, Amine oxidase [flavin-containing] A; assay: Inhibition of recombinant human MAOA at 50 uM using p-tyramine as substrate preincubated for 15 mins followed by substrate addition measured after 15 mins by Amplex red reagent based fluorescence assay; conditions: 0.25 h
In short: (§1)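 Recombinant human MAO-A (12.5 µg/mL) or MAO-B (75 µg/mL) preincubated 15 min at 37 °C with compound (diluted from 10 mM DMSO stock in 50 mM KH2PO4, pH 7.4). Amplex Red working solution added: 2 mM p-tyramine (MAO-A) or benzylamine (MAO-B), 2 U/mL HRP. After 15 min at 37 °C, fluorescence read (ex 545/em 590), background from enzyme-free wells subtracted.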

Butyrylcholinesterase = Butyrylcholinesterase (Rattus norvegicus, UniProt Q9JKC1); assay: Inhibition of BuChE in rat serum using butyrylthiocholine iodide as substrate after 20 mins by Ellman's method
Rattus norvegicus = organism: Rattus norvegicus; assay: Selectivity index, ratio of IC50 for BuChE in rat serum to IC50 for AChE in rat cortex homogenate; type: tissue-based
[6] = molecular target: T1, Amine oxidase [flavin-containing] B; assay: Inhibition of recombinant human MAOB at 50 uM using benzylamine as substrate preincubated for 15 mins followed by substrate addition measured after 15 mins by Amplex red reagent based fluorescence assay; conditions: 0.25 h
Cortical neurone = assay: Cytotoxicity against E17 Sprague-Dawley rat primary cortical neurons at 10 to 30 uM after 24 hrs by MTT assay; type: cell-based
in vitro [7] = conditions: PAMPA
Homo sapiens = organism: Homo sapiens; assay: Selectivity index, ratio of IC50 for recombinant human MAOA to IC50 for recombinant human MAOB
In short: as §1

in vitro [8] = conditions: PAMPA, pH 7.4
[9] = Inhibition of Cu2+-mediated amyloid beta (1 to 42) peptide-induced cytotoxicity in E17 Sprague-Dawley rat primary cortical neurons assessed as neuroprotective activity by measuring increase in cell viability at 1 uM after 24 hrs by MTT assay
In short: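 Rat E17 primary cortical neurons after 9 days in culture. Aβ1-42 samples, prepared as for the dot blot (± Cu2+, ± compound), added to the cultures at 1 µM for 24 h. Viability by MTT, normalized to the vehicle group. EGCG and clioquinol as positive controls.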

[10] = Inhibition of Cu2+-induced amyloid beta (1 to 42 residues) (unknown origin) aggregation assessed as reduction in amyloid beta fibril load at 50 uM after 24 hrs by phosphotungstic acid staining-based transmission electron microscopic method
In short: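 Aβ1-42 (25 µM) ± CuCl2 (25 µM) ± compound (50 µM) in HEPES/NaCl pH 6.6, incubated 24 h at 37 °C. Aliquots placed on carbon-coated copper grids for 30 min, stained 20 s with 2% phosphotungstic acid, imaged by TEM. Clioquinol as comparator.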

Butyrylcholinesterase (Rattus norvegicus), sequence (Q9JKC1 as listed by the source): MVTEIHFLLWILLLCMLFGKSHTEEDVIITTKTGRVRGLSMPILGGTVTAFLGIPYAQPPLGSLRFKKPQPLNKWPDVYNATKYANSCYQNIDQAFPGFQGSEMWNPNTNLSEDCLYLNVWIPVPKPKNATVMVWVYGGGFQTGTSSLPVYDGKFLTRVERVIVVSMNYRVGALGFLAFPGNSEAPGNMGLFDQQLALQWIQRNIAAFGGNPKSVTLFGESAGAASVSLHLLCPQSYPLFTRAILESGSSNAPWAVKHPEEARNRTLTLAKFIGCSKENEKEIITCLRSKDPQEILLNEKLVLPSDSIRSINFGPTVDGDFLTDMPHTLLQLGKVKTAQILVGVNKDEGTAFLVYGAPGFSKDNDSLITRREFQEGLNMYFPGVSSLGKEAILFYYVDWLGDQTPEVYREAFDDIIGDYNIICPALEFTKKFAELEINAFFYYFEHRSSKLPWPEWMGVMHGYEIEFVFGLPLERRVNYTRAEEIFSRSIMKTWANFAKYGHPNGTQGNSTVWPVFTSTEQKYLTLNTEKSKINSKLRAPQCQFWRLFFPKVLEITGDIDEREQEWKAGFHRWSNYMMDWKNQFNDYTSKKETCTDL
Butyrylcholinesterase, sequence (Q9JKC1 whole entry): as the sequence (Q9JKC1 as listed by the source) above

Papp at 18 h, 25 ug/ml (in vitro [8])	inhibition [10]	Structure (SMILES)	IC50 [1]	Activity (umolequiv/umol) [2]	inhibition [3]	IC50 (Acetylcholinesterase)	IC50 [4]	inhibition at 50 µM [5]	IC50 (Butyrylcholinesterase)	Ratio IC50 (Rattus norvegicus)	inhibition at 50 µM [6]	Activity (Cortical neurone)	Papp at 12 h, 100 ug/ml (in vitro [7])	Ratio IC50 (Homo sapiens)	Activity [9]
–	–	C#CCN(C)CCCc1cn(-c2cc(NC(=S)NCC)ncn2)cn1	3.23 µM	0.447	6.7%	0.459 µM	> 50 µM	63.8%	> 40 µM	–	–	–	–	–	–
–	–	C#CCN(CC#N)Cc1cn(-c2cc(NC(=S)NCC)ncn2)cn1	> 50 µM	0.494	5.48%	0.707 µM	> 50 µM	2.01%	> 40 µM	> 57	15.3%	–	–	–	–
–	–	COc1cc2c(cc1OC)C(=O)C(CC1CCN(Cc3ccccc3)CC1)C2 (stereo unspecified) [DONEPEZIL]	–	–	–	–	–	–	–	–	–	Non-Toxic	–	–	–
–	–	C#CCN(C)CCc1cn(-c2cc(NC(=S)NCC)ncn2)cn1	12.4 µM	1.24	8.91%	0.392 µM	9 µM	–	> 40 µM	> 102	–	–	3.33 ×10⁻⁶ cm/s	0.724	–
–	–	C#CCN(Cc1ccccc1)Cc1cn(-c2cc(NC(=S)NCC)ncn2)cn1	> 50 µM	–	9.28%	0.585 µM	> 50 µM	17.8%	> 40 µM	> 68	18.4%	–	–	–	–
11 ×10⁻⁶ cm/s	–	COc1ccc(CCN2CCC(Nc3nc4ccccc4n3Cc3ccc(F)cc3)CC2)cc1 [ASTEMIZOLE]	–	–	–	–	–	–	–	–	–	–	8.48 ×10⁻⁶ cm/s	–	–
–	–	C#CCN1CCN(Cc2cn(-c3cc(NC(=S)NCC)ncn3)cn2)CC1	> 50 µM	1.03	7.3%	0.482 µM	> 50 µM	9.22%	> 40 µM	> 83	13.3%	–	–	–	–
–	–	C#CCN(CCCC)Cc1cn(-c2cc(NC(=S)NCC)ncn2)cn1	> 50 µM	0.238	13.4%	0.675 µM	> 50 µM	2.43%	> 40 µM	> 59	20.1%	–	–	–	–
–	Active	Oc1c(I)cc(Cl)c2cccnc12	–	–	–	–	–	–	–	–	–	–	–	–	Active
